# Dynein transport – inhibitors of GR-EGFP nuclear translocation, primary screen, dynein cargo transport inhibitor project, imaging, high-content, 3617.4 mouse cells | test concentration mostly 20 µM; stimulated with dexamethasone, 1 µM; active compounds read low | z-score, hits read low | actives 0.47% (n = 220,000);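 active means plate z-score of nuclear minus cytoplasmic receptor signal below a set negative limit, without overly bright fluorescence or cell loss, cut at about -3.5 in these data, passing the limit was not always enough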;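 further: z-score of nuclear minus cytoplasmic ring GR-EGFP intensity difference per well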
#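 Buffer or medium – tet-free medium with charcoal-stripped serum · Signal – automated 10x imaging of fixed Hoechst-stained cells · Also added – dexamethasone agonist, 1.0 µM final, for 30 min · Incubation – induction 48 h, compound 1 h, agonist 30 min · Read-out – GR-EGFP nuclear translocation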
# Autophagy mod – autophagy modulators in MEF cells, primary screen, imaging, high-content, MEF GFP-LC3 | MEF GFP-LC3 puncta imaging; test concentration mostly 10 µM | calls only at 10 µM (by protocol) | actives 0.98% (n = 190,000) | AID 463193, 2010;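 active means percentage of spot-positive cells more than 3 SD above its plate mean, without a fluorescence outlier flag or 80% toxicity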;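 further: spot-positive cell cutoff set from DMSO-treated cells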
# HCT116 PTEN-null – growth suppression of PTEN-null HCT116, primary screen, cell-based, CellTiter-Glo; HCT116 PTEN-null viability, 60 h; active compounds read low; viability, % at 10 µM; actives 1.2% (n = 140,000);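 active means viability at or below a set limit, 4 SD under the median of all tested compounds, cut at about 3.7% in these data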;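 further: PTEN knockout HCT116 line with beta catenin targeted HCT116 as companion control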
# bCat KO growth – primary screen for growth suppressors in beta-catenin knockout HCT116 cells (colon tumor, human). HCT116 beta-catenin knockout viability, CellTiter-Glo, 60 h; active compounds read low. actives 1.5% (n = 140,000). AID 818, 2007. viability, % at 10 µM;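 active means viability at or under a set limit, the compound median less 4 SD, cut at about 6% in these data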;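 further: 0% = Hyamine 1622 control at 20 µM and 100% = untreated cell control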
# Lmaj promast – Leishmania major promastigote growth inhibition, primary screen; actives 9% (n = 200,000); AID 1063, 2008; inhibition, % at 10 µM; Leishmania major promastigotes, resazurin fluorescence viability; in the data active means inhibition above about 50%;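 further: promastigotes grown with compound for 44 hours at 28 °C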
# * hit, by the source's call; i = inactive; ? = inconclusive; . = not tested or not shown; + = active, no number. Hits are enriched below; roughly 9.2% of the tested compounds scored in any of these assays.
SMILES,Dynein transport,Autophagy mod,HCT116 PTEN-null,bCat KO growth,Lmaj promast
Fc1ccc(-n2c(Cc3ccccc3)nnc2SCc2nc(-c3cccs3)no2)cc1,0.65,i,66,48,99*
C=CCc1ccccc1OCC(O)CN1CCN(Cc2ccc3c(c2)OCO3)CC1 (stereo not drawn),-0.17,i,84,71,93*
O=S(=O)(Nc1ccncc1Cl)c1ccc2ccccc2c1,1,i,.,.,3
CN(C)CCNc1ncnc2c1sc1nc(-c3ccccc3)c3c(c12)CCCC3,-2.9,.,.,.,.
COc1ccccc1CNC(=O)CN(CCc1ccccc1)S(C)(=O)=O,0.98,i,.,.,3
CCCCCCCCn1c(=O)c(C(=O)OC)c(N)c2ccccc21,0.24,.,.,.,.
COC(=O)c1ccc(C(=O)NC(=S)Nc2nc3c(s2)CC(C)CC3)cc1 (stereo not drawn),-0.36,i,95,92,-8
CCn1cc(C(=O)Nc2ccc(OC)c(S(=O)(=O)N3CCCCC3)c2)c(=O)c2ccc(C)nc21,-0.43,i,101,87,67*
Brc1c(OCCOCCn2cncn2)ccc2ccccc12,-1.3,i,108,109,65*
COc1ccc(-n2nnc3c(=O)n(CC(=O)Nc4cc(C)on4)cnc32)cc1,-0.45,i,.,.,-6
CCOc1ccc(NC(=O)CN(C)CC(=O)Nc2cc(Cl)ccc2C#N)cc1OCC,-0.56,i,87,97,86*
CC(=O)Nc1cc(C(=O)NCc2ccco2)ccc1Sc1ccc(Cl)cc1,1.7,i,85,79,92*
Cc1cccc(S(=O)(=O)NNC(=O)Cc2cccn2C)c1,0.25,i,.,.,2
O/N=C/c1ccn(-c2ccc(Br)cc2)c1,0.59,i,.,.,92*
O=C(Nc1ccccn1)C(F)(F)C(F)(F)C(F)(F)C(F)(F)C(=O)Nc1ccccn1,0.83,i,100,100,70*
O=C(NNS(=O)(=O)c1ccc([N+](=O)[O-])cc1)c1cnn(-c2ccccc2)c1-n1cccc1,0.43,i,88,95,-6
Clc1ccc(-c2nc(NCCN3CCOCC3)c3ccccc3n2)cc1,-0.069,i,44,57,62*
CN1CCN(CC(O)(c2ccc(Cl)cc2)c2ccc(Cl)cc2)CC1,0.78,+,.,.,53*
Cc1ccc(C)c(OCCn2c(=O)c3c(ncn3C3CCCC3)n(Cc3ccccc3)c2=O)c1,1.3,i,60,69,96*
CC1=CC(=C(C#N)C#N)C=C(C)N1CCC(C)C,0.43,i,.,.,-1
O=C(CN(C(=O)CSc1nc2ccccc2o1)c1ccccc1F)NC1CCCCC1,0.49,i,83,84,65*
COc1cc(CN2CCNC(=O)C2CC(=O)NCc2csc(C(C)C)n2)cc(OC)c1 (stereo not drawn),-0.017,i,.,.,-3
Cc1cc(N2CCN(C)CC2)nc2ccc(NC(=O)c3ccccc3F)cc12,2,i,.,.,42
O=C(N/N=C/c1ccncc1)c1cccc([N+](=O)[O-])c1,-0.15,i,87,93,-2
O=C(CN(CC1CCCO1)C(=O)Cn1nnc(-c2ccc(F)cc2)n1)NC1CCCCC1 (stereo not drawn),1.5,i,96,98,-5
SMILES,Dynein transport,Autophagy mod,HCT116 PTEN-null,bCat KO growth,Lmaj promast
Cc1ccc2c(Cl)cc(Cl)c(OCC(=O)Nc3cccc(S(N)(=O)=O)c3)c2n1,-0.16,i,92,84,71*
Cc1ccc(S(=O)(=O)c2cc3c(=O)n4ccccc4nc3n(Cc3ccco3)c2=N)cc1C,-0.93,+,62,70,56*
CCOc1cc(NC(=O)c2ccccn2)c(OCC)cc1NC(=O)c1ccc(C)cc1,1.9,i,.,.,8
Cc1ccc(S(=O)(=O)c2nc(NN(C)C)sc2Cl)cc1,-0.19,i,.,.,8
Cc1cc2nc(C)n(CCCNC(=O)Nc3ccc(F)cc3)c2cc1C,0.097,i,88,99,91*
CCCn1c(N)cc(=O)n(C)c1=O,-0.77,i,.,.,-2
CCC(C)n1c(SCC(=O)NC(=O)Nc2ccc3c(c2)OCCO3)nc2ccccc2c1=O (stereo not drawn),-0.5,i,53,61,86*
OC(CCN1CCC2(CC1)OCCO2)C(F)(F)F (stereo not drawn),-0.087,i,.,.,-14
CC(C)Cc1ccc(S(=O)(=O)Nc2ccccn2)cc1,2.2,.,.,.,.
NC(=NCCc1c[nH]c2ccccc12)NC(=O)c1ccc(Cl)cc1,0.35,i,.,.,60*
CC(C)(C)C1CCC(=NNC(=O)c2ccccc2-n2cccc2)CC1 (stereo not drawn),-0.27,i,104,98,-7
COc1ccc(N(CC(=O)NC2CCCCCC2)S(=O)(=O)c2c(C)nn(C)c2C)cc1,3.8,i,97,81,3
COc1ccc(CNC(=O)CCc2c(C)nc3cc(-c4ccccc4OC)nn3c2C)cc1,0.54,.,.,.,.
Cn1nc(CC(=O)N2CCN(c3ccccc3)CC2)c2ccccc2c1=O,1.8,i,90,94,1
O=C(c1ccco1)N1CCN(Cc2nc(-c3cccs3)no2)CC1,2,i,.,.,-1
Clc1ccccc1OCCCCn1ccnc1,-0.26,i,96,95,100*
Clc1cc(Br)ccc1OCCCNCc1ccccc1,-1.5,i,74,78,99*
CCN(CC)S(=O)(=O)c1ccc(C(=O)N2CCCCC2)cc1,0.34,i,103,87,-3
O=C(Nc1sc(-c2ccccc2)cc1C(=O)O)c1ccccc1,-0.83,.,.,.,.
CCN(C(=O)CN1CCN(c2ccccc2F)CC1)c1c(N)n(Cc2ccccc2)c(=O)[nH]c1=O,0.13,i,.,.,0
Cc1ccc2[nH]c(=O)c3cc(C(=O)N(C)Cc4ccco4)sc3c2c1,0.41,i,57,59,56*
CCOC(=O)C/C(C)=N/NC(=O)CN(c1ccc(Br)cc1)S(=O)(=O)c1ccccc1,2.2,i,107,89,0
CSc1cccc(NC(=S)N2CCC(N(C)C(C)C)CC2)c1,-0.078,i,.,.,62*
CN(C)CCCN(C(=O)c1ccc2c(c1)CCCC2)c1nc2c(F)cccc2s1,-2.7,i,16,29,29
Cc1ccc(-n2c(-c3ccc(Br)cc3)c[n+]3c2CCc2ccc4cccnc4c2-3)cc1,-2.7,?,0.8*,1.5*,100*
Cc1cccc(C2c3[nH]c4ccccc4c3CCN2C(=O)Cc2n[nH]c(C)n2)n1 (stereo not drawn),0.63,i,.,.,4

# Bioassay records from PubChem.
